ChEMBL document CHEMBL1131069 (J Med Chem, 1998)
pIC50: −log10 of the molar value. Activity calls are given as the source filed them. The rule behind the calls is not given here.

Tests used:
[1] = test system: Mus musculus; test: Anticonvulsant activity determined at 4 hours after the administration of compound using sc Ptz test. (- denotes activity at 300 mg/kg); assay type: functional, organism-based; parameters: dose 300 mg/kg
How it was run: (§1)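 Male CF-1 mice (18-25 g) dosed ip at 30, 100 or 300 mg/kg. Pentylenetetrazol in 0.9% NaCl was injected sc at 0.01 mL/g. Tests were run 30 min or 4 h after dosing.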

[2] = Apparent IC50 value by [3H]batrachotoxinin-A-20-alpha-benzoate-binding test performed in rat brain synaptosomes; assay type: subcellular
How it was run: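 Rat brain synaptosomes, about 400 µg protein per assay, incubated 2 h at 37 °C, pH 7.4, in choline chloride/HEPES/glucose/KCl medium with 10 nM [³H]batrachotoxinin-A-20α-benzoate and scorpion venom. Stopped with cold-free choline chloride/HEPES/CaCl₂/MgSO₄ washes, filtered on GF/B, bound radioactivity counted. Protein by Bradford. Apparent IC50 from quadruplicate measurements, mean ± SD.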

[3] = test system: Mus musculus; test: Anticonvulsant activity determined at 30 minutes after the administration of compound using sc Ptz test. (+++ = activity at 30 mg/kg); assay type: functional, organism-based; parameters: dose 30 mg/kg; how it was run: as §1
[4] = test system: Rattus norvegicus; test: Anticonvulsant activity was determined in rats at a dose of 30 mg/kg after 1 hour by MES test. (++++ denotes activity in 75-100% of administered animals); assay type: functional, organism-based; parameters: dose 30 mg/kg
[5] = test system: Mus musculus; test: Anticonvulsant activity determined at 4 hours after the administration of compound using MES test.(++= signify activity at 100 mg/kg); assay type: functional, organism-based; parameters: dose 100 mg/kg
How it was run: (§2)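 Male CF-1 albino mice (18-25 g) dosed intraperitoneally at 30, 100 or 300 mg/kg. Protection against maximal electroshock-induced seizures was scored 30 min or 4 h after dosing.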

[6] = test system: Rattus norvegicus; test: Anticonvulsant activity was determined in rats at a dose of 30 mg/kg after 2 hour by MES test. (++++ denotes activity in 75-100% of administered animals); assay type: functional, organism-based; parameters: dose 30 mg/kg
[7] = Neurotoxicity determined at 30 minutes after the administration of compound by rotarod test.(++= signify activity at 100 mg/kg); assay type: toxicity, organism-based; parameters: dose 100 mg/kg; conditions: mouse, in vivo, 0.5 h
How it was run: (§3)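 Male CF-1 mice dosed ip at 30, 100 or 300 mg/kg and tested 30 min or 4 h later on a 1-in. knurled rod turning at 6 rpm. A deficit was failure to stay on the rod for 1 min in each of three trials. Coding: ++ 100, + 300 mg/kg; - means none at 300 mg/kg.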

[8] = test system: Rattus norvegicus; test: (§4) Toxicity was determined in rats at a dose of 30 mg/kg after 4 hour. (- denotes no activity in administered animals).; assay type: functional, organism-based; parameters: dose 30 mg/kg
How it was run: (§5)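 Male Sprague-Dawley rats given a single oral dose of 30 mg/kg and assessed for toxicity 4 h after dosing, with at least four animals per time point. Score is the fraction of animals affected (+ 0-25%); - means no toxicity.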

[9] = test system: Mus musculus; test: Anticonvulsant activity determined at 30 minutes after the administration of compound using MES test. (+++ = activity at 30 mg/kg); assay type: functional, organism-based; parameters: dose 30 mg/kg; how it was run: as §2
[10] = Neurotoxicity determined at 4 hours after the administration of compound by rotarod test (++= signify activity at 100 mg/kg); assay type: toxicity, organism-based; parameters: dose 100 mg/kg; conditions: mouse, in vivo; how it was run: as §3
[11] = test system: Rattus norvegicus; test: Anticonvulsant activity was determined in rats at a dose of 30 mg/kg after 15 minutes by MES test. (++++ denotes activity in 75-100% of administered animals); assay type: functional, organism-based; parameters: dose 30 mg/kg
[12] = test system: Rattus norvegicus; test: Anticonvulsant activity was determined in rats at a dose of 30 mg/kg after 30 minutes by MES test. (++++ denotes activity in 75-100% of administered animals); assay type: functional, organism-based; parameters: dose 30 mg/kg
[13] = test system: Rattus norvegicus; test: Anticonvulsant activity was determined in rats at a dose of 30 mg/kg after 4 hour by MES test. (++ denotes activity in 25-50% of administered animals).; assay type: functional, organism-based; parameters: dose 30 mg/kg
[14] = test system: Rattus norvegicus; test: Anticonvulsant ED50 activity by MES test in rats dosed orally; assay type: functional; conditions: po
How it was run: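 Male Sprague-Dawley rats (100-150 g) dosed orally. ED50 is the dose protecting 50% of animals against maximal electroshock-induced seizures. […]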

[15] = test system: Mus musculus; test: Anticonvulsant activity determined at 4 hours after the administration of compound using MES test.(+ = signify activity at 300 mg/kg); assay type: functional, organism-based; parameters: dose 300 mg/kg; how it was run: as §2
[16] = Neurotoxicity determined at 30 minutes after the administration of compound by rotarod test.(- denotes activity at 300 mg/kg); assay type: toxicity, organism-based; parameters: dose 300 mg/kg; conditions: mouse, in vivo, 0.5 h; how it was run: as §3
[17] = test system: Rattus norvegicus; test: Anticonvulsant activity was determined in rats at a dose of 30 mg/kg after 4 hour by MES test. (++++ denotes activity in 75-100% of administered animals); assay type: functional, organism-based; parameters: dose 30 mg/kg
[18] = as §4; assay type: organism-based; parameters: dose 30 mg/kg; conditions: rat, in vivo; how it was run: as §5
[19] = Neurotoxicity determined at 4 hours after the administration of compound by rotarod test(- denotes activity at 300 mg/kg); assay type: toxicity, organism-based; parameters: dose 300 mg/kg; conditions: mouse, in vivo; how it was run: as §3
[20] = test system: Mus musculus; test: Anticonvulsant activity determined at 30 minutes after the administration of compound using MES test. (+ = signify activity at 300 mg/kg); assay type: functional, organism-based; parameters: dose 300 mg/kg; how it was run: as §2
[21] = Neurotoxicity determined at 4 hours after the administration of compound by rotarod test (+ = signify activity at 300 mg/kg); assay type: toxicity, organism-based; parameters: dose 300 mg/kg; conditions: mouse, in vivo; how it was run: as §3
[22] = Neurotoxicity determined at 30 minutes after the administration of compound by rotarod test.(+ = signify activity at 300 mg/kg); assay type: toxicity, organism-based; parameters: dose 300 mg/kg; conditions: mouse, in vivo, 0.5 h; how it was run: as §3
[23] = test system: Mus musculus; test: Anticonvulsant activity determined at 4 hours after the administration of compound using MES test. (++= signify activity at 100 mg/kg); assay type: functional, organism-based; parameters: dose 100 mg/kg; how it was run: as §2
[24] = Neurotoxicity determined at 30 minutes after the administration of compound by rotarod test. (+ = signify activity at 300 mg/kg); assay type: toxicity, organism-based; parameters: dose 300 mg/kg; conditions: mouse, in vivo, 0.5 h; how it was run: as §3
[25] = Neurotoxicity determined at 4 hours after the administration of compound by rotarod test (- denotes activity at 300 mg/kg); assay type: toxicity, organism-based; parameters: dose 300 mg/kg; conditions: mouse, in vivo; how it was run: as §3
[26] = Toxicity was determined in rats at a dose of 30 mg/kg after 4 hour (- denotes no activity in administered animals).; assay type: organism-based; parameters: dose 30 mg/kg; conditions: rat, in vivo; how it was run: as §5
[27] = test system: Rattus norvegicus; test: Anticonvulsant activity was determined in rats at a dose of 30 mg/kg after 1 hour by MES test. (++ denotes activity in 25-50% of administered animals).; assay type: functional, organism-based; parameters: dose 30 mg/kg
[28] = test system: Rattus norvegicus; test: Anticonvulsant activity was determined in rats at a dose of 30 mg/kg after 2 hour by MES test. (+ denotes activity in 0-25% of administered animals).; assay type: functional, organism-based; parameters: dose 30 mg/kg
[29] = test system: Rattus norvegicus; test: Anticonvulsant activity was determined in rats at a dose of 30 mg/kg after 4 hour by MES test. (+ denotes activity in 0-25% of administered animals).; assay type: functional, organism-based; parameters: dose 30 mg/kg

SMILES	pIC50 [2]	Activity [5]	Activity [11]	ED50 [14] [µmol/kg]	Activity [16]	Activity [18]	Activity [19]	other results
Cc1cccc(C)c1N1C(=O)c2ccc(N)cc2C1=O	6.96	Active	Active	25.3	–	–	–	Activity [1]: inactive; Activity [3]: Active; Activity [4]: Active; Activity [6]: Active; Activity [7]: Active; Activity [8]: Not toxic; Activity [9]: Active; Activity [10]: Active; Activity [12]: Active; Activity [13]: Weak activity
Cc1ccc(N)c(C)c1N1C(=O)c2ccccc2C1=O	–	–	–	–	–	–	–	Activity [15]: signifies activity at 300 mg/kg
Cc1cccc(C)c1NC(=O)c1ccc(N)cc1 [AMELTOLIDE]	–	Activity at 300 mg/kg	++	135	Activity at 300 mg/kg	Activity at 300 mg/kg	Activity at 300 mg/kg	Activity [17]: ++
CC1(C)CC(NC(=O)c2ccc([N+](=O)[O-])cc2)CC(C)(C)N1	4.59	–	–	> 650	–	signifies activity at 300 mg/kg	–	Activity [20]: signifies activity at 300 mg/kg; Activity [21]: signifies activity at 300 mg/kg; Activity [22]: signifies activity at 300 mg/kg
Cc1cccc(C)c1NC(=O)c1ccc([N+](=O)[O-])cc1	6.60	–	++	52.3	–	Activity at 300 mg/kg	–	Activity [23]: Activity at 300 mg/kg; Activity [24]: Activity at 300 mg/kg; Activity [25]: Activity at 300 mg/kg
Cc1cccc(C)c1NC(=O)c1ccc(O)cc1	6.46	activity in 0-25% of administered animals	–	284	activity in 0-25% of administered animals	–	activity in 0-25% of administered animals	Activity [26]: activity in 0-25% of administered animals; Activity [27]: activity in 0-25% of administered animals; Activity [28]: activity in 0-25% of administered animals; Activity [29]: activity in 0-25% of administered animals
